The source of these data is ChEMBL document CHEMBL4177576, “Linker structure-activity relationships in fluorodeoxyglucose chlorambucil conjugates for tumor-targeted chemotherapy” (Bioorg Med Chem, 2017).

The source made the active and inactive calls. No cut-off for these calls is given here. Bounds are passed on as bounds.

One assay deals with A549. Nature of the assay: Cytotoxicity against human A549 assessed as inhibition of cell growth incubated for 48 hrs by resazurin reduction test. Type of assay: functional, cell-based. The conditions noted are these: A549, 48 h. An outline of the steps: (§1)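 Monolayers grown in MEM with 10% fetal calf serum, pyruvate, vitamins, non-essential amino acids and gentamicin at 37 °C, 5% CO2. Cells were seeded at 5×10^3/well and left 16 h to adhere. Compounds were added from DMSO stocks (final 0.5% DMSO) for 48 h continuous exposure, in triplicate. Resazurin 25 μg/mL was then added for 1 h and fluorescence read at 530/590 nm. IC50 was taken from concentration–cell number curves as % of control after blank subtraction.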
(Resazurin is reduced to fluorescent resorufin, in cell work by metabolically active cells.)

Another assay has as its system PC-3. Nature of the assay: Cytotoxicity against human PC3 assessed as inhibition of cell growth incubated for 48 hrs by resazurin reduction test. The assay is classed as functional, cell-based. Conditions: PC-3, 48 h. Put shortly:
as §1

The subject of a further assay is Fibroblast. Nature of the assay: Cytotoxicity against human fibroblasts assessed as inhibition of cell growth incubated for 48 hrs by resazurin reduction test. The assay is classed as cell-based. Put shortly:
as §1

The next assay deals with M4Beu cell line. Nature of the assay: Cytotoxicity against human M4Beu assessed as inhibition of cell growth incubated for 48 hrs by resazurin reduction test. The assay is classed as functional, cell-based. An outline of the steps:
as §1

For another assay, the system named is PA-1. Nature of the assay: Cytotoxicity against human PA1 assessed as inhibition of cell growth incubated for 48 hrs by resazurin reduction test. Type of assay: functional, cell-based. Conditions: PA-1, 48 h. Put shortly:
as §1

The subject of the next assay is MCF7. Description: Cytotoxicity against human MCF7 assessed as inhibition of cell growth incubated for 48 hrs by resazurin reduction test. Conditions: MCF7, 48 h. The assay is classed as functional, cell-based. Put shortly:
as §1

In assay [1] the test system is A549 (Homo sapiens). Nature of the assay: Cytotoxicity against human A549 assessed as inhibition of cell growth up to 200 uM incubated for 48 hrs in presence of 50 uM chlorambucil by resazurin reduction test.
Assay [2] has as its system A549 (Homo sapiens). Nature of the assay: Cytotoxicity against human A549 assessed as inhibition of cell growth up to 200 uM incubated for 48 hrs in absence of 50 uM chlorambucil by resazurin reduction test.

One may read the IC50 as the point on the concentration scale where inhibition reaches its midpoint. On to `CC(=O)OC[C@H]1O[C@@H](NC(=O)CC(=O)NCCCc2ccc(N(CCCl)CCCl)cc2)[C@H](F)[C@@H](OC(C)=O)[C@@H]1OC(C)=O`, for which the IC50 with A549 was 8 µM; with PC-3, 5 µM; with Fibroblast, 13 µM; in the assay on M4Beu cell line it was 12 µM; in the assay on PA-1, 0.4 µM; in the assay on MCF7, 9 µM.
For `CC(=O)OC[C@H]1O[C@@H](OC(=O)NCC(=O)Nc2ccc(NC(=O)CCCc3ccc(N(CCCl)CCCl)cc3)cc2)[C@H](F)[C@@H](OC(C)=O)[C@@H]1OC(C)=O`, the IC50 in the assay with A549 came out at 13 µM; in the assay on PC-3, 6.5 µM; with Fibroblast, 10 µM; in the assay with M4Beu cell line, 18 µM; with PA-1 it was 0.8 µM; in the assay on MCF7, 13 µM.
Turning to `CC(=O)OC[C@H]1O[C@@H](OC(=O)NCC(=O)Nc2ccc(OC(=O)CCCc3ccc(N(CCCl)CCCl)cc3)cc2)[C@H](F)[C@@H](OC(C)=O)[C@@H]1OC(C)=O`, the half-maximal inhibitory concentration (IC50) in the assay with A549 was 39 µM; with PC-3, > 50 µM; in the assay on Fibroblast, 32 µM; in the assay with M4Beu cell line, 30 µM; in the assay with PA-1 it was 9 µM; with MCF7, 39.5 µM.
As for `CC(=O)OC[C@H]1O[C@@H](NC(=O)COC(=O)CCCc2ccc(N(CCCl)CCCl)cc2)[C@H](F)[C@@H](OC(C)=O)[C@@H]1OC(C)=O`, the concentration for half-maximal inhibition (IC50) in the assay with A549 was 15 µM; with PC-3 it was > 50 µM; in the assay with Fibroblast, > 50 µM; in the assay with M4Beu cell line, > 50 µM; in the assay with PA-1 it was 3.8 µM; with MCF7 it was > 50 µM.
For `CC(=O)OC[C@H]1O[C@@H](NC(=O)c2ccc(OC(=O)CCCc3ccc(N(CCCl)CCCl)cc3)cc2)[C@H](F)[C@@H](OC(C)=O)[C@@H]1OC(C)=O`, the IC50 in the assay with A549 is 19 µM; in the assay with PC-3, > 50 µM; in the assay on Fibroblast it was > 50 µM; with M4Beu cell line, > 50 µM; in the assay on PA-1, 4 µM; in the assay with MCF7 it was > 50 µM.
`OC[C@H]1OC(O)[C@H](F)[C@@H](O)[C@@H]1O` (stereo partly drawn): the “growth inhibition (GI)” value with A549 (Homo sapiens) [1] and with A549 (Homo sapiens) [2] was “Active” in each case.
Turning to `CC(=O)OC[C@H]1O[C@@H](OC(=O)Nc2ccc(OC(=O)CCCc3ccc(N(CCCl)CCCl)cc3)cc2)[C@H](F)[C@@H](OC(C)=O)[C@@H]1OC(C)=O`, the IC50 in the assay on A549 is 22 µM; in the assay on PC-3, > 50 µM; with Fibroblast it was > 50 µM; in the assay on M4Beu cell line it was > 50 µM; with PA-1 it was 6 µM; with MCF7, > 50 µM.
For `CC(=O)OC[C@H]1O[C@@H](OC(=O)c2ccc(NC(=O)CCCc3ccc(N(CCCl)CCCl)cc3)cc2)[C@H](F)[C@@H](OC(C)=O)[C@@H]1OC(C)=O`, the IC50 worked out at 1.7 µM in the assay with A549; 4 µM with PC-3; 4 µM in the assay on Fibroblast; 6 µM with M4Beu cell line; 0.45 µM with PA-1; 6 µM in the assay on MCF7.
For the compound `CC(=O)OC[C@H]1O[C@@H](NC(=O)c2ccc(NC(=O)CNC(=O)CCCc3ccc(N(CCCl)CCCl)cc3)cc2)[C@H](F)[C@@H](OC(C)=O)[C@@H]1OC(C)=O`, the IC50 in the assay on A549 was 30 µM; in the assay with PC-3, 6 µM; with Fibroblast, 8 µM; with M4Beu cell line it was 17.8 µM; in the assay with PA-1, 13 µM; in the assay with MCF7 it was 7 µM.
As to `CC(=O)OC[C@H]1O[C@@H](Oc2ccc(NC(=O)CNC(=O)CCCc3ccc(N(CCCl)CCCl)cc3)cc2)[C@H](F)[C@@H](OC(C)=O)[C@@H]1OC(C)=O`, the IC50 in the assay with PC-3 is 7 µM; with Fibroblast, 17 µM; in the assay on M4Beu cell line it was 15 µM; in the assay on PA-1 it was 1.5 µM; in the assay with MCF7, 16 µM.
As for `CC(=O)OC[C@H]1O[C@@H](Oc2ccc(NC(=O)c3ccc(NC(=O)CCCc4ccc(N(CCCl)CCCl)cc4)cc3)cc2)[C@H](F)[C@@H](OC(C)=O)[C@@H]1OC(C)=O`, the half-maximal inhibitory concentration (IC50) in the assay with A549 turned out to be 6 µM; with PC-3, 2.1 µM; in the assay with Fibroblast, 3 µM; with M4Beu cell line, 3 µM; with MCF7, 3.4 µM.
As to `CC(=O)OC[C@H]1O[C@@H](Oc2ccc(NC(=O)CNC(=O)CNC(=O)CCCc3ccc(N(CCCl)CCCl)cc3)cc2)[C@H](F)[C@@H](OC(C)=O)[C@@H]1OC(C)=O`, the half-maximal inhibitory concentration (IC50) in the assay with A549 was > 50 µM; in the assay with PC-3, 20 µM; with Fibroblast, > 50 µM; in the assay on M4Beu cell line, > 50 µM; in the assay with PA-1 it was 4 µM; in the assay on MCF7, 32 µM.
For `CC(=O)OC[C@H]1O[C@@H](Oc2ccc(NC(=O)CC(=O)NCCCc3ccc(N(CCCl)CCCl)cc3)cc2)[C@H](F)[C@@H](OC(C)=O)[C@@H]1OC(C)=O`, the IC50 in the assay on A549 is > 50 µM; with PC-3, 8 µM; with Fibroblast it was > 50 µM; in the assay with M4Beu cell line it was 13.8 µM; in the assay on PA-1, 2 µM; in the assay on MCF7, 14 µM.
For `O=C(O)CCCc1ccc(N(CCCl)CCCl)cc1` [CHLORAMBUCIL], the IC50 in the assay on PC-3 is > 100 µM.
With `CC(=O)OC[C@H]1OC(OC(C)=O)[C@H](F)[C@@H](OC(C)=O)[C@@H]1OC(C)=O` (stereo partly drawn), the “growth inhibition (GI)” value in the assay with A549 (Homo sapiens) [1] and in the assay on A549 (Homo sapiens) [2] was “Active” in each case.
Take `CC(=O)OC[C@H]1O[C@@H](OC(=O)Nc2ccc(NC(=O)CCCc3ccc(N(CCCl)CCCl)cc3)cc2)[C@H](F)[C@@H](OC(C)=O)[C@@H]1OC(C)=O`: the IC50 in the assay on A549 is 2 µM; with PC-3, 3.6 µM; with Fibroblast, > 50 µM; in the assay on M4Beu cell line it was 29 µM; with PA-1, 1.2 µM; with MCF7, 35 µM.
Regarding `CC(=O)OC[C@H]1O[C@@H](Oc2ccc(NC(=O)COC(=O)CCCc3ccc(N(CCCl)CCCl)cc3)cc2)[C@H](F)[C@@H](OC(C)=O)[C@@H]1OC(C)=O`, the half-maximal inhibitory concentration (IC50) was 39 µM in the assay with A549; > 50 µM with PC-3; 32.5 µM in the assay with Fibroblast; > 50 µM in the assay with M4Beu cell line; 7.6 µM in the assay with PA-1; > 50 µM with MCF7.
Turning to `CC(=O)OC[C@H]1O[C@@H](OC(=O)Nc2ccc(NC(=O)CNC(=O)CCCc3ccc(N(CCCl)CCCl)cc3)cc2)[C@H](F)[C@@H](OC(C)=O)[C@@H]1OC(C)=O`, the half-maximal inhibitory concentration (IC50) in the assay on A549 is 9 µM; in the assay with PC-3, 4.9 µM; with Fibroblast it was 21 µM; in the assay with M4Beu cell line it was 31 µM; in the assay with PA-1, 1.3 µM; in the assay with MCF7, 15 µM.
